Results published in ChEMBL document CHEMBL1139397, “Thiazolidinone CFTR inhibitors with improved water solubility identified by structure-activity analysis” (Bioorg Med Chem, 2008).
Active and inactive are the calls of the source. The calls are words filed in the database; no cut-off is given here.

Target: Cystic fibrosis transmembrane conductance regulator (Homo sapiens, UniProt P13569)
Assay: Inhibition of human wild type CFTR expressed in rat FRT cells assessed as chloride current by short-circuit current measurements
Assay type: cell-based
How it was run: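 FRT cells stably expressing human wildtype CFTR were grown on filters to >1,000 Ω·cm2. Basolateral membrane permeabilized with amphotericin B (250 μg/ml, 30 min). Apical Cl− current was measured under a gradient: basolateral 130 mM NaCl buffer, pH 7.3; apical 65 mM NaCl replaced by gluconate. Solutions at 37 °C under 95% O2/5% CO2. CFTR activated with 100 μM CPT-cAMP, then inhibitor added at increasing concentrations. IC50 fitted from concentration-inhibition data.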

| Activity | IC50 [µM] | Structure (SMILES) |
| --- | --- | --- |
| inactive | – | CC(=O)OCOC(=O)c1ccc(/C=C2\SC(=S)N(c3cccc(C(F)(F)F)c3)C2=O)cc1 |
| inactive | – | O=C(O)c1ccc(-n2cc(-c3cccc(C(F)(F)F)c3)nn2)cc1 |
| – | 1.5 | O=C(O)c1cccc(/C=C2\SC(=S)N(c3cccc(C(F)(F)F)c3)C2=O)c1 |
| – | 12 | O=C(O)c1ccc(/C=C2\SC(=S)N(c3ccccc3C(F)(F)F)C2=O)cc1 |
| – | 1.4 | O=C(O)c1cc(/C=C2\SC(=S)N(c3cccc(C(F)(F)F)c3)C2=O)ccc1O |
| – | 8 | O=C1/C(=C/c2cc(Br)c(O)c(Br)c2O)SC(=S)N1c1cccc(C(F)(F)F)c1 |
| – | 36 | O=C(O)c1ccc(NC2=C(Cl)C(=O)N(c3cccc(C(F)(F)F)c3)C2=O)cc1 |
| – | 7 | O=C(O)c1ccc(SC2CC(=O)N(c3cccc(C(F)(F)F)c3)C2=O)cc1 (stereo unspecified) |
| inactive | – | COc1c(Br)cc(/C=C2\SC(=S)N(c3cccc(C(F)(F)F)c3)C2=O)c(O)c1Br |
| – | 25 | O=C(O)c1cc(/C=C2\SC(=S)N(c3ccc(C(F)(F)F)cc3)C2=O)ccc1O |
| – | 14 | O=C(O)c1ccc(/C=C2\SC(=S)N(c3cc(C(F)(F)F)cc(C(F)(F)F)c3)C2=O)cc1 |
| – | 28 | O=C1/C(=C/c2ccc(O)c(O)c2O)SC(=S)N1c1cccc(C(F)(F)F)c1 |
| inactive | – | O=C1/C(=C/c2ccc(O)c(O)c2)SC(=S)N1c1cccc(C(F)(F)F)c1 |
| – | 5 | Cc1cccc(N2C(=O)/C(=C/c3ccc(C(=O)O)cc3)SC2=S)c1 |
| – | 17 | O=C1S/C(=C\c2ccc(-c3nn[nH]n3)cc2)C(=O)N1c1cccc(C(F)(F)F)c1 |
| – | 15 | O=C(O)c1ccc(/C=C2\SC(=S)N(c3ccc(C(F)(F)F)cc3)C2=O)cc1 |
| – | 24 | O=C1/C(=C/c2ccc(O)cc2)SC(=S)N1c1cccc(C(F)(F)F)c1 |
| inactive | – | O=C(O)c1ccc(Nc2nnc(-c3cccc(C(F)(F)F)c3)s2)cc1 |
| inactive | – | COc1ccc(/C=C2\SC(=S)N(c3cccc(C(F)(F)F)c3)C2=O)cc1 |
| – | 14 | O=C(O)c1cc(/C=C2\SC(=S)N(c3ccccc3C(F)(F)F)C2=O)ccc1O |
| inactive | – | NCCNC(=O)c1ccc(/C=C2\SC(=S)N(c3cccc(C(F)(F)F)c3)C2=O)cc1 |
| – | 30 | O=C(O)COc1cccc(/C=C2\SC(=S)N(c3cccc(C(F)(F)F)c3)C2=O)c1 |
| inactive | – | O=C(O)c1cc(Nc2nnc(-c3cccc(C(F)(F)F)c3)s2)ccc1O |
| inactive | – | CCOC(=O)c1ccc(/C=C2\SC(=S)N(c3cccc(C(F)(F)F)c3)C2=O)cc1 |

| Activity | IC50 [µM] | Structure (SMILES) |
| --- | --- | --- |
| – | 15 | O=C(O)c1ccc(/C=C2\SC(=S)N(c3ccc(Cl)c(C(F)(F)F)c3)C2=O)cc1 |
| – | 9 | O=C(O)c1ccc(NC(=S)C2SC(=S)N(c3cccc(C(F)(F)F)c3)C2=O)cc1 (stereo unspecified) |
| – | 7 | Cc1cccc(N2C(=O)/C(=C/c3ccc(C(=O)O)cc3)SC2=S)c1C |
| – | 32 | O=C(O)c1cc(Nc2nc(-c3cccc(C(F)(F)F)c3)cs2)ccc1O |
| inactive | – | O=C(O)c1ccc(/C=C2\SC(=S)N(Cc3cccc(C(F)(F)F)c3)C2=O)cc1 |
| – | 28 | O=C(O)c1ccc(Nc2nc(-c3cccc(C(F)(F)F)c3)cs2)cc1 |
| inactive | – | O=C(NCCO)c1ccc(/C=C2\SC(=S)N(c3cccc(C(F)(F)F)c3)C2=O)cc1 |
| – | 27 | O=C1C(C(=S)Nc2ccc(S(=O)(=O)O)o2)SC(=S)N1c1cccc(C(F)(F)F)c1 (stereo unspecified) |
| inactive | – | COc1cc(Br)ccc1/C=C1\SC(=S)N(c2cccc(C(F)(F)F)c2)C1=O |
| – | 28 | O=C1/C(=C/c2ccncc2)SC(=S)N1c1cccc(C(F)(F)F)c1 |
| – | 5 | O=C(O)c1cccc(/C=C2\SC(=S)N(c3ccc(F)c(C(F)(F)F)c3)C2=O)c1 |
| – | 20 | O=C(O)c1ccc(/C=C2\SC(=S)N(c3cc(C(F)(F)F)ccc3Cl)C2=O)cc1 |
| inactive | – | O=C(O)c1ccc(-n2cc(-c3ccc(C(F)(F)F)cc3)nn2)cc1 |
| – | 13 | O=C(O)c1cccc(/C=C2\SC(=S)N(c3ccc(C(F)(F)F)cc3)C2=O)c1 |
| – | 7 | O=C1/C(=C/c2cc(Br)c(O)c(Br)c2)SC(=S)N1c1cccc(C(F)(F)F)c1 |
| – | 1.5 | O=C(O)c1ccc(/C=C2\SC(=S)N(c3ccc(F)c(C(F)(F)F)c3)C2=O)cc1 |
| – | 20 | O=C(O)c1ccccc1/C=C1\SC(=S)N(c2ccc(C(F)(F)F)cc2)C1=O |
| – | 19 | O=C(O)c1cccc(/C=C2\SC(=S)N(c3ccccc3C(F)(F)F)C2=O)c1 |
| – | 15 | O=C(O)c1ccccc1/C=C1\SC(=S)N(c2cccc(C(F)(F)F)c2)C1=O |
| – | 50 | O=C1/C(=C/c2ccc(S(=O)(=O)O)cc2S(=O)(=O)O)SC(=S)N1c1cccc(C(F)(F)F)c1 |
| – | 27 | O=C(O)c1ccc(CC2SC(=S)N(c3cccc(C(F)(F)F)c3)C2=O)cc1 (stereo unspecified) |
| – | 18 | O=C(O)c1ccccc1/C=C1\SC(=S)N(c2ccccc2C(F)(F)F)C1=O |
| – | 11 | O=C1/C(=C/c2cc(O)c(O)c(O)c2)SC(=S)N1c1cccc(C(F)(F)F)c1 |
| inactive | – | NC(=O)c1ccc(/C=C2\SC(=S)N(c3cccc(C(F)(F)F)c3)C2=O)cc1 |

| Structure (SMILES) | Activity | IC50 [µM] |
| --- | --- | --- |
| O=C1/C(=C/c2ccc(S(=O)(=O)O)cc2)SC(=S)N1c1cccc(C(F)(F)F)c1 | – | 29 |

Test system: not listed separately
Assay: Cytotoxicity against rat FRT cells assessed as cell viability at 50 uM after 48 hrs by crystal violet staining
Assay type: cell-based
How it was run: (§1)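 Confluent FRT monolayers exposed to compound for 2 days. Cells were then washed three times, fixed for 30 min and stained with 0.5% crystal violet for 10 min. Dye was extracted in Sorenson's buffer (0.1 M sodium citrate, 50% ethanol, pH 4.2) and read at 650 nm. Percent staining was taken from 8 replicate wells relative to cell-free blanks and vehicle-treated cells.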

| Structure (SMILES) | Activity [%] |
| --- | --- |
| Cc1c(N2C(=O)/C(=C/c3ccc(C(=O)O)cc3)SC2=S)cccc1C(F)(F)F | 72 |
| O=C(O)c1ccc(/C=C2\SC(=O)N(c3cccc(C(F)(F)F)c3)C2=O)cc1 | 91 |
| O=C1/C(=C/c2ccc(-c3nn[nH]n3)cc2)SC(=S)N1c1cccc(C(F)(F)F)c1 | 73 |

Test system: not listed separately
Assay: Cytotoxicity against rat FRT cells assessed as cell viability at 20 uM after 48 hrs by crystal violet staining
Assay type: cell-based
How it was run: as §1

| Structure (SMILES) | Activity [%] |
| --- | --- |
| Cc1c(N2C(=O)/C(=C/c3ccc(C(=O)O)cc3)SC2=S)cccc1C(F)(F)F | 89 |
| O=C(O)c1ccc(/C=C2\SC(=O)N(c3cccc(C(F)(F)F)c3)C2=O)cc1 | 93 |
| O=C(O)c1ccc(/C=C2\SC(=S)N(c3cccc(C(F)(F)F)c3)C2=O)cc1 | 86 |
| O=C1/C(=C/c2ccc(-c3nn[nH]n3)cc2)SC(=S)N1c1cccc(C(F)(F)F)c1 | 87 |
